Measurements as given in ChEMBL document CHEMBL1129651, “3-Phenyl-substituted imidazo[1,5-alpha]quinoxalin-4-ones and imidazo[1,5-alpha]quinoxaline ureas that have high affinity at the GABAA/benzodiazepine receptor complex” (J Med Chem, 1996).

Columns and labels:
[1] = target: GABA-A receptor; anion channel (Rattus norvegicus) (UniProt O09028+P15431+P18506+P18508+P19969+P20236+P23574+P23576+P28471+P28473+P30191+P62813+P63079+P63138+Q91ZM7+Q9ES14)
[2] = organism: Mus musculus; assay: Compound was tested for ethanol potentiation expressed as loss of righting reflex (anesthesia); format: functional
Outline: (§1)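 Male CF-1 mice given 50% aqueous ethanol orally (7.5 mL/kg) plus test compound sc in 0.25% aqueous methyl cellulose (10 mL/kg). Tested 30 min later. Traction: hindlimb placed on wire within 10 s when suspended by forepaws. Righting: rolls onto feet within 10 s when released on its back. Six mice per dose; ED50s determined.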

[3] = organism: Mus musculus; assay: Compound was tested for ethanol potentiation expressed as the loss of traction response (muscle relaxation); format: functional
Outline: as §1

[4] = organism: Mus musculus; assay: Antagonism of benzodiazepine traction in mice; format: functional
Outline: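 Male CF-1 mice given triazolam 1 mg/kg ip together with test compound ip, starting at 100 mg/kg, in 0.25% aqueous methyl cellulose. Dose-response run on 0.5 log scale. Loss of traction scored 15 min later. Absence of the expected loss marks antagonism. ED50 taken from lower doses.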

[5] = target: GABA-A receptor; anion channel; assay: Binding affinity against benzodiazepine receptor (BzR) in rat cortical membranes determined by competition experiments with radiolabeled [3H]flunitrazepam (Fnz); format: cell membranes
[6] = test system: Rattus norvegicus; assay: Ability to antagonize metrazole-induced seizures (clonic and tonic) in rats after intraperitoneal injection; settings: ip
[7] = organism: Mus musculus; assay: Acute electroshock physical dependence activity (drug MA50/V122 MA50); format: functional
Outline: (§2)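 Male CF-1 mice, 10/group, dosed sc twice daily for 3 days (0800, then 2 times that dose at 1600). Flumazenil 2.5 mg/kg iv in 5% aqueous N,N-dimethylacetamide given 24 h after the last dose. 5 min later electroshock seizure threshold estimated by up-down method (0.05 log steps; transpinnal 0.6 ms pulses, 100 Hz, 0.2 s). Comparison is against a saline-treated, flumazenil-injected control group.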

[8] = target: GABA A receptor alpha-3/beta-2/gamma-2 (Rattus norvegicus) (UniProt P18508+P20236+P63138); assay: In vitro efficacy as change in chloride current against GABA-A alpha-3-beta-2-gamma-2 subunit expression; format: functional
[9] = organism: Mus musculus; assay: Compound was tested for Acute electroshock physical dependence activity (drug MA50/V122 MA50); No significant activity; format: functional
Outline: as §2

SMILES | TBPS shift [1] | ED50 [2] [mg/kg] | ED50 [3] [mg/kg] | ED50 [4] [mg/kg] | Ki [5] [nM] | ED50 [6] [mg/kg] | Activity [7] | Cl - current change [8] | Activity [9]
CN(C)C(=O)N1Cc2c(-c3ccc(F)cc3)ncn2-c2ccccc21 | 0.53 | > 30 | 11 | 4.9 | 2.96 | 4.4 | 0.87 |  | 
O=C(N1CCOCC1)N1Cc2c(-c3ccc(F)cc3)ncn2-c2ccc(Cl)cc21 | 1.05 | 27 | 11 | > 30 | 15.2 | 0.76 | 0.62 |  | 
CC(C)n1c(=O)c2c(-c3ccc(F)cc3)ncn2c2ccc(F)cc21 | 0.8 |  |  |  | 59.4 | > 50 |  |  | 
CC(C)n1c(=O)c2c(-c3ccc(C(F)(F)F)cc3)ncn2c2ccccc21 | 0.36 |  |  |  | > 10000 |  |  | 0.36 | 
Cc1ccc(-c2ncn3c2CN(C(=O)N(C)C)c2ccccc2-3)cc1 |  |  |  |  | 11.1 | 4.4 | 0.87 |  | 
COc1ccccc1-c1ncn2c1c(=O)n(C(C)C)c1ccccc12 |  |  |  |  | > 10000 |  |  |  | 
CC1(C)c2c(-c3ccc(F)cc3)ncn2-c2ccccc2N1C(=O)N1CCCC1 | 0.6 |  |  |  | 12.6 | > 50 |  |  | 
CN(C)C(=O)N1Cc2c(-c3ccccc3)ncn2-c2ccccc21 | 0.4 |  |  |  | 3.41 |  |  |  | 
COC(=O)N1Cc2c(-c3ccc(F)cc3)ncn2-c2ccccc21 | 0.53 |  |  |  | 47.2 | > 50 |  |  | 
Cc1ccc(-c2ncn3c2C(C)(C)N(C(=O)N2CCCC2)c2ccccc2-3)cc1 | 1.05 |  |  |  | 35 | 17.7 |  |  | 
COc1ccc(-c2ncn3c2CN(C(=O)N2CC(C)NC(C)C2)c2ccccc2-3)cc1 (centres undefined) | 0.31 |  |  | > 30 | 1.39 | 0.8 | 0.47 |  | 
O=C(c1ccc(F)cc1)N1Cc2c(-c3ccc(F)cc3)ncn2-c2ccccc21 | 0.82 |  |  |  | 20.5 | 29.7 |  |  | 
O=C(c1ccccc1F)N1Cc2c(-c3ccc(F)cc3)ncn2-c2ccccc21 | 0.84 |  |  |  | 42.4 |  |  |  | 
O=C(N1CCCC1)N1Cc2c(-c3ccccc3)ncn2-c2ccccc21 | 0.69 |  |  |  |  |  |  |  | 
CC(C)n1c(=O)c2c(-c3ccc(F)cc3)ncn2c2ccccc21 | 0.58 | > 30 | 14 | > 30 | 115 | 30 |  | 0.45 | 1
CC(C)OC(=O)N1Cc2c(-c3ccc(F)cc3)ncn2-c2ccccc21 | 0.93 | > 30 | > 30 | > 30 | 50.8 | 6.3 | 0.83 |  | 
CC(C)n1c(=O)c2c(-c3ccc(F)cc3)ncn2c2ccc(Cl)cc21 | 0.14 |  |  |  | 1690 | > 50 |  | 0.03 | 
CC1CN(C(=O)N2Cc3c(-c4ccc(F)cc4)ncn3-c3ccc(F)cc32)CC(C)N1 (centres undefined) | 0.72 |  |  | > 30 | 2.49 | 0.5 |  |  | 
CC(C)n1c(=O)c2c(-c3ccccc3)ncn2c2ccccc21 | 0.31 |  |  |  | 38.5 | > 50 |  |  | 
CN(C)C(=O)N1c2ccccc2-n2cnc(-c3ccccc3)c2C1(C)C | 0.45 |  |  |  | 478 |  |  |  | 
CC1CN(C(=O)N2Cc3c(-c4ccc(F)cc4)ncn3-c3ccccc32)CC(C)N1 (centres undefined) | 0.75 | > 30 | 4 | > 30 | 5.85 | 1.1 | 0.7 |  | 
COc1ccc(-c2ncn3c2c(=O)n(C(C)C)c2ccccc23)cc1 | 0.75 | > 30 | > 30 |  | 31.7 | 12.5 |  |  | 
COc1ccc(-c2ncn3c2c(=O)n(C(C)C)c2c(Cl)cccc23)cc1 | 1.04 | > 30 | > 30 | > 30 | 27.9 | 1.3 |  | 1 | 0.91
CN1C(=O)CN=C(c2ccccc2)c2cc(Cl)ccc21 [DIAZEPAM] |  | 0.86 | 0.54 |  |  | 0.5 | 18.2 |  | 
Cc1cccc2c1n(C(C)C)c(=O)c1c(-c3ccc(F)cc3)ncn12 | 1.83 |  |  |  | 126 | 2.6 |  | 1.7 | 
COc1ccc(-c2ncn3c2c(=O)n(C(C)C)c2cc(F)ccc23)cc1 | 0.97 |  |  |  | 81.5 | > 50 |  |  | 

SMILES | TBPS shift [1] | ED50 [2] [mg/kg] | ED50 [3] [mg/kg] | ED50 [4] [mg/kg] | Ki [5] [nM] | ED50 [6] [mg/kg] | Activity [7] | Cl - current change [8] | Activity [9]
CC(C)n1c(=O)c2c(-c3cccc(C(F)(F)F)c3)ncn2c2ccccc21 | 0.45 |  |  |  | 188 | > 50 |  | 0.03 | 
CN(C)C(=O)N1c2ccccc2-n2cnc(-c3ccc(F)cc3)c2C1(C)C | 0.49 |  |  |  | 163 | > 50 |  |  | 
CCNC(=O)N1Cc2c(-c3ccc(F)cc3)ncn2-c2ccccc21 | 0.42 |  |  |  | 48.6 | > 50 |  |  | 
O=C(c1cccc(F)c1)N1Cc2c(-c3ccc(F)cc3)ncn2-c2ccccc21 | 1.06 |  |  |  | 5.91 | 1.3 | 0.87 |  | 
O=C(N1CCOCC1)N1Cc2c(-c3ccc(F)cc3)ncn2-c2cccc(Cl)c21 | 0.44 |  |  |  | 2.97 | 3.7 | 0.86 |  | 
CC(C)n1c(=O)c2c(-c3ccc(F)cc3)ncn2c2cccc(Cl)c21 | 2.04 |  |  |  | 14.6 | 0.9 |  | 3.4 | 
CC(C)n1c(=O)c2c(-c3ccc(Cl)cc3)ncn2c2ccccc21 | 0.74 |  |  |  |  | > 50 |  |  | 
Cc1ccc(-c2ncn3c2c(=O)n(C(C)C)c2ccccc23)cc1 | 1.09 |  |  |  | 174 | > 50 |  |  | 
CC1CN(C(=O)N2Cc3c(-c4ccc(F)cc4)ncn3-c3cccc(Cl)c32)CC(C)N1 (centres undefined) | 0.31 |  |  | > 30 | 33.4 | 1.8 |  |  | 
CC1CN(C(=O)N2Cc3c(-c4ccc(F)cc4)ncn3-c3cccc(Cl)c32)CC(C)N1C (centres undefined) | 0.62 |  |  | > 30 | 47.4 | 1.8 | 0.8 |  | 
CC(C)n1c(=O)c2c(-c3ccccc3)ncn2c2ccc(F)cc21 | 0.77 |  |  |  | 39.6 | > 50 |  |  | 
CC(C)n1c(=O)c2c(-c3noc(C4CC4)n3)ncn2c2ccccc21 [PANADIPLON] |  | > 30 | 6.6 | 1.7 |  | 1.6 |  |  | 0.95
CC(C)(C)NC(=O)N1Cc2c(-c3ccc(F)cc3)ncn2-c2ccccc21 | 1.02 |  |  |  | 283 | > 50 |  |  | 
O=C(N1CCCCC1)N1Cc2c(-c3ccccc3)ncn2-c2ccccc21 | 0.52 | > 30 | 0.5 | > 30 | 1.65 | 4.5 | 0.82 |  | 
CC1CN(C(=O)N2Cc3c(-c4ccc(F)cc4)ncn3-c3ccccc32)CC(C)N1C (centres undefined) | 0.31 |  |  | > 30 | 13.2 | 13 | 0.8 |  | 
O=C(N1CCCC1)N1Cc2c(-c3ccc(F)cc3)ncn2-c2ccccc21 | 0.64 | > 30 | 0.34 | > 30 | 0.97 | 14.8 | 0.88 |  | 
O=C(N1CCOCC1)N1Cc2c(-c3ccc(F)cc3)ncn2-c2ccccc21 | 0.54 |  |  |  | 1.61 | 0.3 | 0.67 |  | 
CC1CN(C(=O)N2Cc3c(-c4ccc(F)cc4)ncn3-c3ccc(F)cc32)CC(C)N1C (centres undefined) | 0.64 |  |  |  |  | 1.3 | 0.59 |  | 
CC(C)n1c(=O)c2c(-c3cccc(F)c3)ncn2c2ccccc21 | 0.31 |  |  |  | 480 | > 50 |  |  | 
Cc1ccc(-c2ncn3c2C(C)(C)N(C(=O)N(C)C)c2ccccc2-3)cc1 | 0.71 |  |  |  | 334 | > 50 |  |  | 
COc1cccc(-c2ncn3c2c(=O)n(C(C)C)c2ccccc23)c1 | 0.24 |  |  |  | 207 | > 50 |  | 0.12 | 
NC(=O)N1Cc2c(-c3ccc(F)cc3)ncn2-c2ccccc21 | 0.29 |  |  |  | 216 | > 50 |  |  | 
COc1ccc(-c2ncn3c2c(=O)n(C(C)C)c2c(C)cccc23)cc1 | 0.92 |  |  |  | 49.7 | 3.1 |  | 1.3 | 
Cc1ccc(-c2ncn3c2CN(C(=O)N2CCCC2)c2ccccc2-3)cc1 | 1.19 |  |  |  | 1.54 |  |  |  | 
O=C(N1CCOCC1)N1Cc2c(-c3ccc(F)cc3)ncn2-c2ccc(F)cc21 | 0.7 | 17 | 5 | > 30 | 2.16 | 0.14 | 0.7 |  | 
